# ChEMBL document CHEMBL1123478, “Synthesis and antineoplastic activity of bis[[[(alkylamino)carbonyl]oxy]methyl]-substituted 3-pyrrolines as prodrugs of tumor inhibitory pyrrole bis(carbamates)” (1986)
# Several values for one entry are separate records, joined by “and”; a condition that tells them apart may be missing. Equal values may be shown once.
# Tests used:
# P388 [1] = test: Compound was tested for antitumor activity against P388 lymphocytic leukemia at the dose 30 mg/kg; format: functional, Mus musculus
# In short: (§1)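 P388 leukemia ascitic fluid implanted intraperitoneally into CD2F1 mice. Dosing was intraperitoneal, starting 24 h after inoculation, once daily for five doses, as a suspension in saline and Tween 80 made fresh each day. Some compounds were given in Klucel (hydroxypropylcellulose) or in saline/Tween/alcohol instead. Acute toxicity was checked on day 5 and the study was evaluated on day 30.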
# Mus musculus [2] = test: Tumor cell population at the end of treatment relative to its size at the beginning of the treatment was calculated at the 30 mg/kgd oses; format: functional; details: dose 30 mg/kg; in short: as §1
# [3] = Rate constants were calculated for the compound by linear regression analysis
# Mus musculus [4] = test: Body weight difference the relation of the test animal to control animal weight was calculated at the 15 mg/kg doses; format: functional; in short: as §1
# P388 [5] = test: Compound was tested for antitumor activity against P388 lymphocytic leukemia at the dose 60 mg/kg; format: functional, Mus musculus; in short: as §1
# Mus musculus [6] = test: Tumor cell population at the end of treatment relative to its size at the beginning of the treatment was calculated at the 150 mg/kg doses; format: functional; details: dose 15 mg/kg; in the assay text read “15 mg/kg doses” for “150 mg/kg doses”; in short: as §1
# Mus musculus [7] = test: Body weight difference the relation of the test animal to control animal weight was calculated at the 30 mg/kg doses; format: functional; in short: as §1
# Mus musculus [8] = test: Tumor cell population at the end of treatment relative to its size at the beginning of the treatment was calculated at the 60 mg/kg doses; format: functional; in short: as §1
# P388 [9] = test: Compound was tested for antitumor activity against P388 lymphocytic leukemia at the dose 15 mg/kg; format: functional, Mus musculus; in short: as §1
# Mus musculus [10] = test: Body weight difference the relation of the test animal to control animal weight was calculated at the 60 mg/kg doses; format: functional; in short: as §1
# Mus musculus [11] = test: Tumor cell population at the end of treatment relative to its size at the beginning of the treatment was calculated at the 120 mg/kg doses; format: functional; in short: as §1
# Mus musculus [12] = test: Body weight difference the relation of the test animal to control animal weight was calculated at the 240 mg/kg doses; format: functional; in short: as §1
# Mus musculus [13] = test: Body weight difference the relation of the test animal to control animal weight was calculated at the 120 mg/kg doses; format: functional; in short: as §1
# Mus musculus [14] = test: Tumor cell population at the end of treatment relative to its size at the beginning of the treatment was calculated at the 240 mg/kg doses; format: functional; in short: as §1
# P388 [15] = test: Compound was tested for antitumor activity against P388 lymphocytic leukemia at the dose 480 mg/kg; format: functional, Mus musculus; in short: as §1
# P388 [16] = test: Compound was tested for antitumor activity against P388 lymphocytic leukemia at the dose 120 mg/kg; format: functional, Mus musculus; in short: as §1
# Mus musculus [17] = test: Tumor cell population at the end of treatment relative to its size at the beginning of the treatment was calculated at the 480 mg/kg doses; format: functional; in short: as §1
# Mus musculus [18] = test: Body weight difference the relation of the test animal to control animal weight was calculated at the 480 mg/kg doses; format: functional; in short: as §1
# P388 [19] = test: Compound was tested for antitumor activity against P388 lymphocytic leukemia at the dose 240 mg/kg; format: functional, Mus musculus; in short: as §1
# P388 [20] = test: Compound was tested for antitumor activity against P388 lymphocytic leukemia at the dose 7.5 mg/kg; format: functional, Mus musculus; in short: as §1
# Mus musculus [21] = test: Tumor cell population at the end of treatment relative to its size at the beginning of the treatment was calculated at the 15 mg/kg doses; format: functional; in short: as §1
# Mus musculus [22] = test: Body weight difference the relation of the test animal to control animal weight was calculated at the 7.5 mg/kg doses; format: functional; in short: as §1
# Mus musculus [23] = test: Tumor cell population at the end of treatment relative to its size at the beginning of the treatment was calculated at the 7.5 mg/kg doses; format: functional; in short: as §1
# Mus musculus [24] = test: Body weight difference the relation of the test animal to control animal weight was calculated at the 25 mg/kg doses; format: functional; in short: as §1
# P388 [25] = test: Compound was tested for antitumor activity against P388 lymphocytic leukemia at the dose 25 mg/kg; format: functional, Mus musculus; in short: as §1
# Mus musculus [26] = test: Tumor cell population at the end of treatment relative to its size at the beginning of the treatment was calculated at the 100 mg/kg doses; format: functional; in short: as §1
# Mus musculus [27] = test: Body weight difference the relation of the test animal to control animal weight was calculated at the 100 mg/kg doses; format: functional; in short: as §1
# Mus musculus [28] = test: Tumor cell population at the end of treatment relative to its size at the beginning of the treatment was calculated at the 25 mg/kg doses; format: functional; in short: as §1
# Mus musculus [29] = test: Body weight difference the relation of the test animal to control animal weight was calculated at the 50 mg/kg doses; format: functional; in short: as §1
# P388 [30] = test: Compound was tested for antitumor activity against P388 lymphocytic leukemia at the dose 100 mg/kg; format: functional, Mus musculus; in short: as §1
# P388 [31] = test: Compound was tested for antitumor activity against P388 lymphocytic leukemia at the dose 50 mg/kg; format: functional, Mus musculus; in short: as §1
# Mus musculus [32] = test: Tumor cell population at the end of treatment relative to its size at the beginning of the treatment was calculated at the 50 mg/kg doses; format: functional; in short: as §1
# Mus musculus [33] = test: Body weight difference the relation of the test animal to control animal weight was calculated at the 12.5 mg/kg doses; format: functional; in short: as §1
# P388 [34] = test: Compound was tested for antitumor activity against P388 lymphocytic leukemia at the dose 12.5 mg/kg; format: functional, Mus musculus; in short: as §1
# Mus musculus [35] = test: Tumor cell population at the end of treatment relative to its size at the beginning of the treatment was calculated at the 12.5 mg/kg doses; format: functional; in short: as §1
# P388 [36] = test: Compound was tested for antitumor activity against P388 lymphocytic leukemia at the dose 400 mg/kg; format: functional, Mus musculus; in short: as §1
# Mus musculus [37] = test: Body weight difference the relation of the test animal to control animal weight was calculated at the 200 mg/kg doses; format: functional; in short: as §1
# P388 [38] = test: Compound was tested for antitumor activity against P388 lymphocytic leukemia at the dose 200 mg/kg; format: functional, Mus musculus; in short: as §1
# Mus musculus [39] = test: Body weight difference the relation of the test animal to control animal weight was calculated at the 400 mg/kg doses; format: functional; in short: as §1
smiles,measurement,setting,value
COc1ccc(-c2c(COC(=O)NC(C)C)c(COC(=O)NC(C)C)cn2C)cc1,T/C,P388 [1],117%
same,KE,Mus musculus [2],-0.08
same,K',[3],0.231 abs/time
same,BDW,Mus musculus [4],0 g
same,T/C,P388 [5],164%
same,KE,Mus musculus [6],-0.06
same,BDW,Mus musculus [7],0.4 g
same,KE,Mus musculus [8],0.1
same,T/C,P388 [9],123%
same,BDW,Mus musculus [10],-0.8 g
CC(C)NC(=O)OCc1cn(C)c(-c2ccc(Cl)c(Cl)c2)c1COC(=O)NC(C)C,KE,Mus musculus [11],-0.39
same,BDW,Mus musculus [12],-2.7 g
same,BDW,Mus musculus [13],-1.6 g
same,K',[3],0.00605 abs/time
same,T/C,P388 [5],117%
same,KE,Mus musculus [14],2.43
same,T/C,P388 [15],169%
same,KE,Mus musculus [8],-1.15
same,T/C,P388 [16],133%
same,KE,Mus musculus [17],3.4
same,BDW,Mus musculus [18],-3.6 g
same,BDW,Mus musculus [10],-0.8 g
same,T/C,P388 [19],160%
COc1ccc(C2C(COC(=O)NC(C)C)=C(COC(=O)NC(C)C)CN2C)cc1 (configuration not stated),BDW,Mus musculus [13]; 120 mg/kg,-1.9 g and -1.2 g
same,T/C,P388 [5],158%
same,T/C,P388 [16],110%
CC(C)NC(=O)OCc1cn(C)c(-c2ccccc2)c1COC(=O)NC(C)C,T/C,P388 [1],100%
same,T/C,P388 [20],127%
same,KE,Mus musculus [21],-0.04
same,BDW,Mus musculus [13],-4.6 g
same,KE,Mus musculus [2],-0.15
same,BDW,Mus musculus [22],0.1 g
same,KE,Mus musculus [23],-0.04
same,K',[3],0.0935 abs/time
same,BDW,Mus musculus [4],-0.1 g
same,BDW,Mus musculus [7],-2.3 g
same,T/C,P388 [9],148%
same,BDW,Mus musculus [10],-4 g
CC(C)NC(=O)OCc1cn(C)c(-c2ccc(F)cc2)c1COC(=O)NC(C)C,T/C,P388 [1],188%
same,KE,Mus musculus [21],0.04
same,KE,Mus musculus [2],0.21
same,K',[3],0.0516 abs/time
same,BDW,Mus musculus [4],-0.4 g
same,BDW,Mus musculus [7],-2.2 g
same,T/C,P388 [9],145%
same,BDW,Mus musculus [10],-2.7 g
CC(C)NC(=O)OCC1=C(COC(=O)NC(C)C)C(c2ccc(F)cc2)N(C)C1 (configuration not stated),BDW,Mus musculus [12],-2.7 g
same,BDW,Mus musculus [13],-2.7 g
same,T/C,P388 [5],112%
same,T/C,P388 [16],131%
same,BDW,Mus musculus [10],-0.2 g
same,T/C,P388 [19],137%
CC(C)NC(=O)OCC1=C(COC(=O)NC(C)C)C(c2ccccc2)N(C)C1 (configuration not stated),BDW,Mus musculus [24],-0.9 g
same,T/C,P388 [25],136%
same,KE,Mus musculus [26],5.18
same,BDW,Mus musculus [27],-2.2 g
same,KE,Mus musculus [28],0
same,BDW,Mus musculus [29],-2 g
same,T/C,P388 [30],225%
same,T/C,P388 [31],145%
same,KE,Mus musculus [32],0.53
same,BDW,Mus musculus [33],0 g
same,T/C,P388 [34],121%
same,KE,Mus musculus [35],0.84
CC(C)NC(=O)OCC1=C(COC(=O)NC(C)C)C(C)(C)N(C)C1c1ccccc1 (configuration not stated),T/C,P388 [36],107%
same,BDW,Mus musculus [27],-0.3 g
same,BDW,Mus musculus [37],-0.1 g
same,T/C,P388 [38],108%
same,BDW,Mus musculus [29],0.5 g
same,T/C,P388 [30],113%
same,BDW,Mus musculus [39],-2.3 g
same,T/C,P388 [31],108%
CC(C)NC(=O)OCC1=C(COC(=O)NC(C)C)[C@@H](c2ccccc2)N(C)[C@H]1c1ccccc1,BDW,Mus musculus [24],-1.2 g
same,T/C,P388 [25],139%
same,KE,Mus musculus [26],3.06
same,BDW,Mus musculus [27],-3 g
same,KE,Mus musculus [28],0.16
same,BDW,Mus musculus [29],-2.3 g
same,T/C,P388 [30],189%
same,T/C,P388 [31],145%
same,KE,Mus musculus [32],0.53
same,BDW,Mus musculus [33],0 g
same,T/C,P388 [34],120%
same,KE,Mus musculus [35],-0.9
COc1ccc2c(c1)CCn1cc(COC(=O)NC(C)C)c(COC(=O)NC(C)C)c1-2,T/C,P388 [20],175%
same,KE,Mus musculus [21],-0.04
same,BDW,Mus musculus [22],-2.6 g
same,KE,Mus musculus [23],0.16
same,K',[3],0.449 abs/time
same,BDW,Mus musculus [4],-3 g
same,BDW,Mus musculus [7],-3.1 g
same,T/C,P388 [9],125%
CC(C)NC(=O)OCc1cn2c(c1COC(=O)NC(C)C)-c1cc(Cl)c(Cl)cc1CC2,KE,Mus musculus [11],-0.68
same,BDW,Mus musculus [12],-2.3 g
same,BDW,Mus musculus [13],-2.2 g
same,K',[3],0.00154 abs/time
same,T/C,P388 [5],86%
same,KE,Mus musculus [14],0.1
same,T/C,P388 [15],185%
same,KE,Mus musculus [8],-1.54
same,T/C,P388 [16],130%
same,KE,Mus musculus [17],5.05
same,BDW,Mus musculus [18],-3.2 g
same,BDW,Mus musculus [10],-0.4 g
same,T/C,P388 [19],137%
CNC(=O)OCC1=C(COC(=O)NC)[C@@H](c2ccccc2)N(C)[C@H]1c1ccccc1,BDW,Mus musculus [24],-1.4 g
same,T/C,P388 [25],136%
same,BDW,Mus musculus [27],-4.3 g
same,KE,Mus musculus [28],0
same,BDW,Mus musculus [29],-1.7 g
same,T/C,P388 [31],154%
same,KE,Mus musculus [32],1.06
same,BDW,Mus musculus [33],-0.1 g
same,T/C,P388 [34],116%
same,KE,Mus musculus [35],-1.16
CC(C)NC(=O)OCC1=C(COC(=O)NC(C)C)C(c2ccc(Cl)c(Cl)c2)N(C)C1 (configuration not stated),BDW,Mus musculus [12],-2.5 g
same,BDW,Mus musculus [13],-1.6 g
same,T/C,P388 [5],110%
same,T/C,P388 [16],117%
same,BDW,Mus musculus [10],-1.3 g
same,T/C,P388 [19],119%
Cc1c(COC(=O)NC(C)C)c(COC(=O)NC(C)C)c(-c2ccccc2)n1C,K',[3],1.68 abs/time
